Assay [1] has as its target Cyclin-dependent kinase 2 (Homo sapiens, UniProt P24941). As to the kind of experiment: Inhibition of CDK2.
Assay [2] concerns the target T1, 3-phosphoinositide-dependent protein kinase 1 (Homo sapiens, UniProt O15530).
T1 sequence (O15530 whole entry): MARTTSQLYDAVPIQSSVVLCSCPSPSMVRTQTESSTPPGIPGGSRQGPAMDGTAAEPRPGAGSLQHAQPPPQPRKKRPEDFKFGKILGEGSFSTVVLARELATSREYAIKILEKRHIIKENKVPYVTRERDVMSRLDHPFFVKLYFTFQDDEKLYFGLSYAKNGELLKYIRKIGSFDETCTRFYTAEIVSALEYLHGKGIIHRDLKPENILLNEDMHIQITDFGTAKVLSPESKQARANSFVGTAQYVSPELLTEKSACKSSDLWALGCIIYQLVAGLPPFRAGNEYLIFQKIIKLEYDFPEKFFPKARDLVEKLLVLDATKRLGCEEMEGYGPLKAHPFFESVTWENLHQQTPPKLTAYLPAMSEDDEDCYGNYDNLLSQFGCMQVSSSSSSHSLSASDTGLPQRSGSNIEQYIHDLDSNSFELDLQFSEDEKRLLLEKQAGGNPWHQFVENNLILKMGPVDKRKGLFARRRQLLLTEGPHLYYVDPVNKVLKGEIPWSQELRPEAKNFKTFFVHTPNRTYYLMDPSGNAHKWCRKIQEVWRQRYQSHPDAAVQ
As to the kind of experiment: (§1) Inhibition of PDK1.

A further assay deals with A2780. As to the kind of experiment: Cytotoxicity against human A2780 cells after 72 hrs by Cell titer-glo assay. Type of assay: functional. An outline of the steps: (§2)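 A2780 cells were grown in RPMI-1640 and MCF7 cells in MEM, each with heat-inactivated 10% fetal calf serum. Cells were seeded at 2500–5000 cells/well, treated with compound after 24 h, and incubated 72 h at 37 °C under 5% CO₂. Lysed-well ATP content, read by thermostable firefly luciferase, measured viable cells. IC₅₀ came from percent growth versus untreated control.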
For orientation: In ATP-based viability assays light output follows the ATP content of the culture.

A further assay deals with MCF7. Briefly: Cytotoxicity against human MCF7 cells after 72 hrs by Cell titer-glo assay. Type of assay: functional. The gist of the method:
as §2

The target of assay [3] is T2, Aurora kinase A (Homo sapiens) (UniProt O14965).
T2 sequence (whole entry): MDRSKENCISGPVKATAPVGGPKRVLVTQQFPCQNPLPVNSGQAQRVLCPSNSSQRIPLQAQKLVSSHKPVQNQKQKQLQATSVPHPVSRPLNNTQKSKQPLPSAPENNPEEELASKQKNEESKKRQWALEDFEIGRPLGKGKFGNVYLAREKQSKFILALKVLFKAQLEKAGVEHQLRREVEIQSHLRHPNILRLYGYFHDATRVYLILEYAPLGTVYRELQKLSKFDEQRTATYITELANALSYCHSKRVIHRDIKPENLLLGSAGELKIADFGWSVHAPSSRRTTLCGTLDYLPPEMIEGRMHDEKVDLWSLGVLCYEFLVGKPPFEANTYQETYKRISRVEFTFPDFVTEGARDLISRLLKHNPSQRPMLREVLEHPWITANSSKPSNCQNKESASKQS
Briefly: Inhibition of aurora A at 40 nM.

The target in assay [4] is Aurora kinase B (Homo sapiens) (UniProt Q96GD4). As to the kind of experiment: Inhibition of aurora B at 100 nM.
Aurora kinase B (Homo sapiens), sequence (Q96GD4 whole entry): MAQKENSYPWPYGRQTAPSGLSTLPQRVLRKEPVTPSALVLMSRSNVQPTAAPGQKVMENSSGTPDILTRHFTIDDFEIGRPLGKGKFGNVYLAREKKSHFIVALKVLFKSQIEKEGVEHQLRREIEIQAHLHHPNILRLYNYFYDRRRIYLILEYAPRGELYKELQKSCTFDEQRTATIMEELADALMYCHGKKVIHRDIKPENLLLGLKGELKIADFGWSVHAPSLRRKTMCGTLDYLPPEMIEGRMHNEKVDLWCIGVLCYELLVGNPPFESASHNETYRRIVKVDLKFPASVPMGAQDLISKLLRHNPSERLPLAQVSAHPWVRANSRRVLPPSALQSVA
For assay [5], the target named is T3, 3-phosphoinositide-dependent protein kinase 1 (Homo sapiens) (UniProt O15530).
T3 sequence (whole entry): T1 sequence (O15530 whole entry)
Described as §1.

Here are results for five compounds from ChEMBL document CHEMBL1177807, “Structure-based optimization of potent PDK1 inhibitors” (Bioorg Med Chem Lett, 2010).

The structures appear in SMILES notation. Calls of active or inactive are those of the source. No cut-off for these calls is given here. Some results are limits rather than exact numbers.

Usually IC50 stands for the concentration that gives 50% inhibition. Higher therefore signals weaker potency in that assay.

In the case of `NCCCn1nc(C(N)=O)c2c1-c1nc(Nc3ccccc3)ncc1CC2`, the concentration for half-maximal inhibition (IC50) is 0.001 µM in assay [1] and 0.036 µM in assay [2]. The Activity in the assay with A2780 stood at 0.12 µM; in the assay with MCF7 it was 0.14 µM.

With `NC(=O)Cn1nc(C(N)=O)c2c1-c1nc(Nc3ccccc3)ncc1CC2`, the 50% inhibitory concentration (IC50) was 0.01 µM in assay [1] and 2.74 µM in assay [2]. The Activity in the assay with A2780 was 2.71 µM; in the assay with MCF7, 6 µM.

On to `Cc1cc(CNC(=O)c2nn(CCCN)c3c2CCc2cnc(Nc4cccc(CC(=O)N(C)C)c4)nc2-3)ccn1` [NERVIANO], for which the values for the IC50 in assay [1] and in assay [2] were 0.5 µM and 0.085 µM, respectively. Further, the Activity is 5.9 µM in the assay on A2780 and over 10 µM in the assay on MCF7. Further, the inhibition result in assay [3] and in assay [4] was “Active” each time.

Regarding `Cc1cc(CNC(=O)c2nn(C)c3c2CCc2cnc(Nc4ccc(N5CCN(C)CC5)cc4)nc2-3)ccn1`, the results for the IC50 in assay [1] and in assay [5] were 0.319 µM and 0.713 µM, respectively. The Activity in the assay with A2780 was 0.17 µM; in the assay with MCF7, 4.91 µM.

In assay [1], `NC(=O)c1nn(CC2CCNCC2)c2c1CCc1cnc(Nc3ccccc3)nc1-2` had an IC50 of 0.012 µM. The Activity was 0.51 µM with A2780 and 1.36 µM in the assay on MCF7.
